Rows were chosen to be rich in hits. Some 12% of all compounds tested hit in one or more screens of this group.
ROMK primary: human ROMK K+ channel modulation, primary screen; AID 1918; actives 2% (n = 130,000); B-score at 10 µM; Tet-inducible ROMK, thallium flux fluorescence; actives lie on both sides;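 active = signal ratio slope over the read window, or its plate-corrected B-score, at least 3 SD from the plate mean, either direction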;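 note: B-score of the F/F0 ratio slope over 7 to 12 s after thallium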
Diaph act CS: diaphorase activation or chemical reduction counter-screen. Diaphorase/resazurin coupled assay, resorufin fluorescence, 16 min; active compounds read high; 1 = vehicle wells, 0 = NADH-free wells. activation factor at 20 µM. actives 0.005% (n = 190,000). AID 1229;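 active = diaphorase activity raised at least twofold by the compound at 20 µM; inactive = activation factor below 2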
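Material: purified diaphorase enzyme from Clostridium kluyveri / Medium: HEPES pH 7.4 buffer with MgCl2 and Tween 20 / Schedule: enzyme reaction of 16 min at room temperature / Measured by: resorufin fluorescence, excitation 544 nm, emission 590 nm / Evaluation: rise in resorufin formation, marking diaphorase activation or chemical reduction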
WT yeast gro inh: growth inhibition of WT yeast, mitochondrial fusion screen; mitochondrial fusion phenotypic screen, WT strain; inhibition, % at 10 µM; actives 2.1% (n = 190,000); AID 1362; in the data active = inhibition above about 58%; tested in S. cerevisiae
Diaphorase inh: diaphorase inhibition or chemical oxidation counter-screen; diaphorase resazurin-to-resorufin fluorescence, NADH, 16 min; bacterial (C. kluyveri) enzyme, not human; inhibition, % at 20 µM; actives 0.69% (n = 190,000);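 active = primary screen inhibition at 20 µM above a set limit, cut at about 50% in these data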
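Detection: fluorescence of resorufin formed from resazurin, Ex 544/Em 590 nm; test system: Clostridium kluyveri diaphorase enzyme; amount: 0.14 U/mL diaphorase, enzyme working solution; times: 16-min room-temperature incubation before reading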
L major viab: Leishmania major promastigote growth inhibition; Leishmania major promastigotes, resazurin fluorescence viability; inhibition, % at 10 µM; actives 9% (n = 200,000); AID 1063; in the data active = inhibition above about 50%;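 note: promastigotes grown with compound for 44 hours at 28 °C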
KCC2 mod: KCC2 (human) Cl- transport modulation; Q9H2X9; KCC2 cells, thallium flux FluoZin-2 fluorescence; B-score of Tl+ flux slope (higher = more flux/activation; lower = inhibition) at 10 µM; actives 2.2% (n = 190,000);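 active = thallium flux slope and its plate-corrected score both differing from the plate sample mean at a set confidence after two filtering rounds, in either direction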;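 note: slope of fluorescence scaled to starting intensity during 10 to 20 s after thallium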
Target sequence (Q9H2X9 whole entry, looked up): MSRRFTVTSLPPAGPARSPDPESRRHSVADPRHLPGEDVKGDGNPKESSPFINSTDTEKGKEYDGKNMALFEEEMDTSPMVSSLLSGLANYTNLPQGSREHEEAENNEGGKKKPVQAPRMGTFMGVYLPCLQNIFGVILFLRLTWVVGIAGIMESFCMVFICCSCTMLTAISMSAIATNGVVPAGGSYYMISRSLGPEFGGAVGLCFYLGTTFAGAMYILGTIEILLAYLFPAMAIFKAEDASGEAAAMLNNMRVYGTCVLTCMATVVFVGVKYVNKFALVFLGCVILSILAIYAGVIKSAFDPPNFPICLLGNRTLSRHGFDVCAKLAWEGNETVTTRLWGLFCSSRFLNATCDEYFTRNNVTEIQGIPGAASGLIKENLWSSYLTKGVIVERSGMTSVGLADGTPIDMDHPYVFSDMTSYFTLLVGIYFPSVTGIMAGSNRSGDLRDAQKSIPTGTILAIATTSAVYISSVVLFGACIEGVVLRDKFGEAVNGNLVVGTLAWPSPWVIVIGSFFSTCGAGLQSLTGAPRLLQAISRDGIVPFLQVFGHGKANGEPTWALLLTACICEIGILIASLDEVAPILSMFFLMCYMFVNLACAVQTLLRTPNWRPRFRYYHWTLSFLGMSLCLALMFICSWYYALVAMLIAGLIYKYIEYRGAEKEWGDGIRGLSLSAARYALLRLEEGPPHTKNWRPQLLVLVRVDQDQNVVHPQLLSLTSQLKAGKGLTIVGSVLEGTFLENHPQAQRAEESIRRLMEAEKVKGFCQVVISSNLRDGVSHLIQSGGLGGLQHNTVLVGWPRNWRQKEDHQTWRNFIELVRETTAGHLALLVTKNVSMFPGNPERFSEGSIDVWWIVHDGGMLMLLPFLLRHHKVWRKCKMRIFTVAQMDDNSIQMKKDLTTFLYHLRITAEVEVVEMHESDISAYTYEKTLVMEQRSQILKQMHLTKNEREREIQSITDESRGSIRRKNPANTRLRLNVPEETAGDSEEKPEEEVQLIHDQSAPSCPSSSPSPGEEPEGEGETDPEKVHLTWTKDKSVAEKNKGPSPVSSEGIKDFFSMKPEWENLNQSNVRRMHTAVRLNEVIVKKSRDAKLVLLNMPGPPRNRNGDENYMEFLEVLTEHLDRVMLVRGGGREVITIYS
Each line names hits and unclear results; the compound was inactive in the other large screens.

O=C(NCc1cccs1)C(=O)NCC(c1ccco1)N1CCN(c2ccccc2F)CC1 (stereo not given)	none
COC(CNC(=O)C1CCCN1C(=O)OCc1ccccc1)OC (stereo not given)	none
O=C(c1ccco1)N1CCN(C(c2ccc(Cl)cc2)c2nnnn2CC2CCCO2)CC1 (stereo not given)	L major viab 63 (no result: KCC2 mod)
COc1ccc(CNC(=O)C2CCCN(c3nccc(C)n3)C2)cc1 (stereo not given)	none (no result: ROMK primary)
O=C(COC(=O)[C@H](Cc1ccccc1)NS(=O)(=O)c1ccccc1F)NC1CCCCC1	none
COc1cc(NC(=O)CN2CCN(Cc3ccc4c(c3)OCO4)CC2)cc(OC)c1	L major viab 86.0
COc1cc(-c2cc(C(=O)Nc3ccc(S(=O)(=O)NCc4ccco4)cc3)c3ccccc3n2)cc(OC)c1OC	L major viab 75.8 (no result: ROMK primary)
CCOC(=O)C1(Cc2cccc(OC)c2)CCN(Cc2ccccc2)CC1	none (no result: ROMK primary)
CCCNC(=O)CN1C(=O)NC(CCSC)C1=O (stereo not given)	none (no result: ROMK primary, Diaph act CS, WT yeast gro inh, Diaphorase inh, L major viab)
CCOC(=O)c1c(C)n(C)c2cc(Br)c(C(=O)OC)cc12	none
COC(=O)[C@@]1(Cc2ccc(F)cc2)[C@H]2c3cc(C(=O)N(C)C)n(CCc4ccccn4)c3C[C@H]2CN1C(=O)c1ccccc1	L major viab 91
Nc1cccc(C(=O)Nc2ccc3nc(-c4cccnc4)[nH]c3c2)c1	none
COc1ccc(-c2nnc(-c3ccc(N)cc3)o2)cc1	L major viab 100
C/C=C(\C)CN1CCN(c2ccc(C)cc2)CC1	none (no result: ROMK primary)
COc1ccccc1C1(CC(=O)Nc2nccs2)CCOC(C(C)C)C1 (stereo not given)	L major viab 85 (no result: KCC2 mod)
CC1(c2ccc3noc(-c4cccc(F)c4)c3c2)OCCO1	none
O=C(Nc1ccccc1C(=O)NCc1cccnc1)c1cccc([N+](=O)[O-])c1	none
CN1c2ccccc2-c2nc3ccccc3n2C1c1cccs1 (stereo not given)	none (no result: ROMK primary)
c1ccc(-c2ccccc2OCCOCCN2CCNCC2)cc1	L major viab 82
COc1ccc(/C=C2/SC(=O)N(NS(=O)(=O)c3ccccc3)C2=S)cc1OC	none (no result: KCC2 mod)
Cc1ccccc1NC(=S)c1nc2ccccc2[nH]1	L major viab 90, KCC2 mod 46
COc1ccc(-c2nnc(-c3ccc(N(C)C)cc3)o2)cc1	none (no result: ROMK primary)
CCNc1nc(=S)nc(NCc2ccccc2)[nH]1	none
Cc1cc([N+](=O)[O-])ccc1-c1ccc(C2Nc3ccccc3C(=O)N2O)o1 (stereo not given)	Diaphorase inh 68, L major viab 99, KCC2 mod 8.4 (no result: ROMK primary)
CCCCNC(=O)CNC(=S)N(CCCN1CCOCC1)Cc1cccs1	none
C#CCSc1nnnn1-c1cccc(Cl)c1	none (no result: ROMK primary, Diaph act CS, WT yeast gro inh, Diaphorase inh, L major viab)
Cn1c(=O)c2c(ncn2CC(=O)OCC(=O)Nc2ccccc2)n(C)c1=O	none
CC(=O)N1CCc2cc(Br)cc(S(=O)(=O)CCC(=O)N3CCN(c4ccccn4)CC3)c21	none
Cc1oc(/C=N/NS(=O)(=O)c2ccccc2)cc1Br	L major viab 63
COC(=O)[C@@]1(Cc2ccc(F)cc2)[C@H]2c3cc(C(=O)N4CCCC4)n(CCc4c[nH]c5ccc(OC)cc45)c3C[C@H]2CN1C(=O)c1ccccc1	L major viab 79
CCN1CCN(C(=O)CCc2nc3ccccc3n2-c2ccccc2)CC1	L major viab 58
Cc1ccc(SCCNC(=S)Nc2ccc(C)cc2C)cc1	WT yeast gro inh 69.3 (no result: ROMK primary)
Cc1ccc(OCCOCCNC(C)C)c(Br)c1	L major viab 90 (no result: ROMK primary)
O=C(C[N+]1(CC#Cc2ccccc2)CCCCC1)c1ccc(Cl)cc1	L major viab 51.7
CCOC(=O)c1cc([N+](=O)[O-])c([N+](=O)[O-])cc1NC(C)=O	WT yeast gro inh 76.3, L major viab 70.6
CC(CCc1ccccc1)NCC(O)c1ccc(O)c(C(N)=O)c1 (stereo not given)	L major viab 84 (no result: ROMK primary)
CCC(=O)NC(=S)NNC(=O)c1ccc([N+](=O)[O-])cc1	L major viab 97
